Experimental data from ChEMBL document CHEMBL1177846, “Benzylidene/2-chlorobenzylidene hydrazides: synthesis, antimicrobial activity, QSAR studies and antiviral evaluation” (Eur J Med Chem, 2010).
Active and inactive are the calls of the source. The calls are words filed in the database; no cut-off is given here.

Legend:
Aspergillus niger = test: Antifungal activity against Aspergillus niger after 7 days by serial dilution method; assay type: functional
Human alphaherpesvirus 1 [1] = test: Antiviral activity against acyclovir-resistant […] kinase-deficient HSV1 KOS infected in human HEL cells assessed as inhibition of virus-induced cytopathic effect after 3 days by MTS assay; assay type: functional, organism-based
Summary of the method: (§1)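 Confluent cell monolayers were infected with 100 CCID50 of virus and allowed 2 h adsorption at 37 °C. Virus was then removed and serial compound dilutions were added. Cultures were incubated at 37 °C for 3 days, until CPE was complete in the untreated virus control. EC50 was the concentration giving 50% inhibition of virus-induced CPE, by visual score or by MTS formazan cell viability.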

Human alphaherpesvirus 1 [2] = test: Antiviral activity against Herpes simplex virus 1 KOS infected in human HEL cells assessed as inhibition of virus-induced cytopathic effect after 3 days by MTS assay; assay type: functional, organism-based; summary of the method: as §1
Human respirovirus 3 = test: Antiviral activity against Parainfluenza 3 virus infected in african green monkey Vero cells assessed as inhibition of virus-induced cytopathic effect after 3 days by MTS assay; assay type: functional, organism-based; summary of the method: as §1
Felid alphaherpesvirus 1 = test: Antiviral activity against Feline herpesvirus 1 infected in […] cells assessed as inhibition of virus-induced cytopathic effect after 3 days by MTS assay; assay type: functional, organism-based; summary of the method: as §1
Staphylococcus aureus = test: Antibacterial activity against Staphylococcus aureus after 24 hrs by serial dilution method; assay type: functional
Coxsackievirus B4 = test: Antiviral activity against Coxsackie virus B4 infected in african green monkey Vero cells assessed as inhibition of virus-induced cytopathic effect after 3 days by MTS assay; assay type: functional, organism-based; summary of the method: as §1
Feline coronavirus = test: Antiviral activity against Feline caronavirus infected in […] cells assessed as inhibition of virus-induced cytopathic effect after 3 days by MTS assay; assay type: functional, organism-based; summary of the method: as §1
Escherichia coli = test: Antibacterial activity against Escherichia coli after 24 hrs by serial dilution method; assay type: functional
Influenza A virus [3] = test: Antiviral activity against influenza A virus H1N1 infected in MDCK cells assessed as inhibition of virus-induced cytopathic effect after 3 days by MTS assay; assay type: functional, organism-based; summary of the method: as §1
Human alphaherpesvirus 2 = test: Antiviral activity against Herpes simplex virus 2 G infected in human HEL cells assessed as inhibition of virus-induced cytopathic effect after 3 days by MTS assay; assay type: functional, organism-based; conditions: strain G; summary of the method: as §1
[4] = test system: Mammalian orthoreovirus 1; test: Antiviral activity against Reovirus 1 infected in african green monkey Vero cells assessed as inhibition of virus-induced cytopathic effect after 3 days by MTS assay; assay type: functional, organism-based; summary of the method: as §1
Sindbis virus = test: Antiviral activity against Simbidis virus infected in african green monkey Vero cells assessed as inhibition of virus-induced cytopathic effect after 3 days by MTS assay; assay type: functional, organism-based; summary of the method: as §1
Bacillus subtilis = test: Antibacterial activity against Bacillus subtilis after 24 hrs by serial dilution method; assay type: functional
[5] = test system: Vesicular stomatitis virus; test: Antiviral activity against VSV infected in human HEL cells assessed as inhibition of virus-induced cytopathic effect after 3 days by MTS assay; assay type: functional, organism-based; summary of the method: as §1
Influenza A virus [6] = test: Antiviral activity against influenza A virus H3N2 infected in MDCK cells assessed as inhibition of virus-induced cytopathic effect after 3 days by MTS assay; assay type: functional, organism-based; summary of the method: as §1
Candida albicans = test: Antifungal activity against Candida albicans after 48 hrs by serial dilution method; assay type: functional
Summary of the method: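 Serial compound dilutions in Sabouraud dextrose broth (tube dilution), incubated 37 °C for 48 h. MIC was read as the lowest concentration with no growth.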

Punta Toro virus = test: Antiviral activity against Punta toro virus infected in african green monkey Vero cells assessed as inhibition of virus-induced cytopathic effect after 3 days by MTS assay; assay type: functional, organism-based; summary of the method: as §1
Vaccinia virus = test: Antiviral activity against Vaccinia virus infected in human HEL cells assessed as inhibition of virus-induced cytopathic effect after 3 days by MTS assay; assay type: functional, organism-based; conditions: Orthopoxvirus vaccinia; summary of the method: as §1
Influenza B virus = test: Antiviral activity against influenza B virus infected in MDCK cells assessed as inhibition of virus-induced cytopathic effect after 3 days by MTS assay; assay type: functional, organism-based; summary of the method: as §1

| Structure (SMILES) | -logMIC (Aspergillus niger) | MFC (Aspergillus niger) [uM/ml] | inhibition (Human alphaherpesvirus 1 [1]) | inhibition (Human alphaherpesvirus 1 [2]) | inhibition (Human respirovirus 3) | inhibition (Felid alphaherpesvirus 1) | MBC (Staphylococcus aureus) [uM/ml] | inhibition (Coxsackievirus B4) | inhibition (Feline coronavirus) | MBC (Escherichia coli) [uM/ml] | inhibition (Influenza A virus [3]) | inhibition (Human alphaherpesvirus 2) | inhibition [4] | inhibition (Sindbis virus) | MBC (Bacillus subtilis) [uM/ml] | inhibition [5] | inhibition (Influenza A virus [6]) | MFC (Candida albicans) [uM/ml] | inhibition (Punta Toro virus) | inhibition (Vaccinia virus) | also measured |
| --- | --- | --- | --- | --- | --- | --- | --- | --- | --- | --- | --- | --- | --- | --- | --- | --- | --- | --- | --- | --- | --- |
| CCCCCCCCCCCCCCCC(=O)N/N=C/c1ccccc1 | 0.86 | >0.139 | inactive | inactive | inactive | inactive | >0.139 | inactive | inactive | >0.139 | inactive | inactive | inactive | inactive | 0.139 | inactive | inactive | >0.139 | inactive | inactive | inhibition (Influenza B virus): inactive |
| CCCCCCCCCCCCCCCCCC(=O)N/N=C/c1ccccc1 | 1.2 | 0.03 | inactive | inactive | inactive | inactive | 0.129 | inactive | inactive | 0.064 | inactive | inactive | inactive | inactive | <0.129 | inactive | inactive | <0.129 | inactive | inactive | -logMIC (Escherichia coli): 1.79; -logMIC (Bacillus subtilis): 1.49; -logMIC (Candida albicans): 2.09; inhibition (Influenza B virus): inactive |
| Cc1cccc(C(=O)N/N=C/c2ccccc2Cl)c1 | 1.51 | >0.183 | inactive | inactive | inactive | inactive | >0.183 | inactive | inactive | 0.045 | inactive | inactive | inactive | inactive | 0.045 | inactive | inactive | >0.183 | inactive | inactive | inhibition (Influenza B virus): inactive |
| CCCCCCCCCCCCCC(=O)N/N=C/c1ccccc1 | 1.24 | >0.152 | inactive | inactive | inactive | inactive | >0.152 | inactive | inactive | >0.152 | inactive | inactive | inactive | inactive | >0.152 | inactive | inactive | >0.152 | inactive | inactive | inhibition (Influenza B virus): inactive |
| CCCCCCCCCCCCCC(=O)N/N=C/c1ccccc1Cl | 1.12 | >0.137 | inactive | inactive | inactive | inactive | >0.137 | inactive | inactive | 0.034 | inactive | inactive | inactive | inactive | >0.137 | inactive | inactive | >0.137 | inactive | inactive | inhibition (Influenza B virus): inactive |
